Reference: ChEMBL document CHEMBL3526127, “Absorption, elimination, and metabolism of CS-1036, a novel α-amylase inhibitor in rats and monkeys, and the relationship between gastrointestinal distribution and suppression of glucose absorption” (Drug Metab Dispos, 2013)
Blank lines part the entries; values can stand above or below the molecule they belong to.

How the values were obtained:
[1] = Drug excretion in F344 rat urine at 1 mg/kg, po administered as single dose after 0 to 48 hrs by scintillation counting method; type: ADME, organism-based; parameters: dose 1 mg/kg, route oral; conditions: in vivo
In short: (§1)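 Fasted F344 rats (152–156 g iv via tail vein; 154–159 g oral; n = 4) received [14C]-labelled drug at 1 mg/kg (41.9 µCi/kg). Animals were kept in metabolic cages; urine and feces were collected to 168 h, and expired CO2 was trapped in 2-aminoethanol/2-methoxyethanol (1:1) to 48 h. Samples were counted by liquid scintillation (feces homogenized). Results are % of dose, mean ± S.D.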

[2] = Drug excretion in F344 rat feces at 1 mg/kg, po administered as single dose after 0 to 48 hrs by scintillation counting method; type: ADME, organism-based; parameters: dose 1 mg/kg, route oral; conditions: in vivo; in short: as §1
[3] = Drug metabolism in rat kidney […] S9 fractions at 0.42 uCi/ml assessed as metabolite formation in presence of NADPH after 1 hr at 37 degC by LC-MS/MS method; type: ADME, subcellular; conditions: s9, 1 h
[4] = Drug metabolism in anaerobic culture broth of monkey feces assessed as 1,4-dideoxy-1,4-imino-D-arabinitol formation at 63.5 uCi/ml after 24 hrs at 35 degC by LC-MS/MS method; conditions: cynomolgus monkey
[5] = test system: Cynomolgus monkey; assay: Total drug excretion in cynomolgus monkey at 3 mg/kg, po administered as single dose after 0 to 48 hrs by scintillation counting method; type: ADME, organism-based, Macaca fascicularis; parameters: dose 3 mg/kg, route oral; conditions: in vivo
In short: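 Fasted male cynomolgus monkeys (n = 4) were dosed with 14C-labelled drug at 3 mg/kg, iv via saphenous vein (191 µCi/kg) or orally by stomach catheter (156.5 µCi/kg). Urine, feces and cage-wash water were collected to 336 h. Radioactivity was measured by liquid scintillation counting, with feces homogenized in water, and expressed as % of dose.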

[6] = Drug distribution in F344 rat cecum at 1 mg/kg, po administered as single dose after 2 hrs by scintillation counting method; type: ADME, organism-based, Caecum; parameters: dose 1 mg/kg, route oral; conditions: in vivo
In short: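 [14C]-labelled drug (1 mg/kg, 42.4 µCi/kg) was given orally to fasted F344 rats (148–168 g, n = 3). Contents of stomach, duodenum+jejunum, ileum and cecum were washed out with water at 0.5–8 h, homogenized, solubilized and counted by liquid scintillation. Results are % of dose, mean ± S.D.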

[7] = test system: Rattus norvegicus; assay: Total drug excretion in F344 rat at 1 mg/kg, iv administered as single dose after 0 to 48 hrs by scintillation counting method; type: ADME, organism-based; parameters: dose 1 mg/kg, route intravenous; conditions: in vivo
In short: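 Fasted F344 rats (n = 4) received [14C]-labelled drug at 1 mg/kg (41.9 µCi/kg), iv via tail vein or oral. They were housed in metabolic cages. Urine and feces were collected to 168 h, and expired CO2 was trapped in 2-aminoethanol/2-methoxyethanol to 48 h. Radioactivity was counted by liquid scintillation, feces after homogenization. Results are % of dose.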

[8] = test system: Cynomolgus monkey; assay: Drug excretion in cynomolgus monkey assessed as drug level found during cage washing at 3 mg/kg, po administered as single dose after 0 to 48 hrs by scintillation counting method; type: ADME, organism-based, Macaca fascicularis; parameters: dose 3 mg/kg, route oral; conditions: in vivo
In short: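 Fasted cynomolgus monkeys (n = 4) received [14C]-labelled drug at 3 mg/kg, iv via saphenous vein (191 µCi/kg) or orally by stomach catheter (156.5 µCi/kg). Urine, feces and water cage-wash were collected to 336 h. Samples were counted by liquid scintillation; feces were homogenized in 4-fold water. Results are % of dose, mean ± S.D.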

[9] = Cmax in cynomolgus monkey at 1 mg/kg, po administered as single dose by LC-MS/MS method; type: ADME, organism-based, Macaca fascicularis; parameters: dose 1 mg/kg, route oral; conditions: in vivo
In short: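 Fasted male F344 rats (146–185 g) and cynomolgus monkeys (3.48–4.29 kg), n = 4 each, received a single oral dose; monkeys had 2-week washouts. Plasma sampled up to 48 h, stored at […], assayed by LC-MS/MS with a deuterated internal standard. Cmax taken from observed data by noncompartmental analysis; mean ± S.D. (n = 3 or 4).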

[10] = Clearance in F344 rat at 1 mg/kg, iv administered as single dose by LC-MS/MS method; type: ADME, organism-based; parameters: dose 1 mg/kg, route intravenous; conditions: in vivo
In short: (§2)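 Fasted male F344 rats (146–185 g) and male cynomolgus monkeys (3.48–4.29 kg), n = 4 each, received a single iv dose; monkeys had 2-week washouts between doses. Blood was sampled up to 48 h and plasma stored at […]. Plasma parent was quantified by LC-MS/MS with a deuterated internal standard. CL = dose/AUC0–inf by noncompartmental analysis; mean ± S.D.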

[11] = Oral bioavailability in cynomolgus monkey at 3 mg/kg administered as single dose by LC-MS/MS method; type: ADME, organism-based, Macaca fascicularis; conditions: in vivo
In short: (§3)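 Male F344 rats (146–185 g) and male cynomolgus monkeys (3.48–4.29 kg), n = 4 each, fasted overnight, received single iv or oral doses of 0.3, 1.0, 3.0 or 10.0 mg/kg. Monkeys had 2-week washouts between doses. Plasma was sampled to 48 h and assayed by LC-MS/MS with deuterated internal standard. Noncompartmental analysis: tmax observed; t1/2 by regression on ≥3 terminal log points; Vss = dose·AUMC/(AUC0–inf)²; Foral = oral/iv AUC0–inf at the same dose.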

[12] = AUClast in cynomolgus monkey at 3 mg/kg, po administered as single dose by LC-MS/MS method; type: ADME, organism-based, Macaca fascicularis; parameters: time 0 - last, dose 3 mg/kg, route oral; conditions: plasma
In short: (§4)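 Fasted male F344 rats (146–185 g) or male cynomolgus monkeys (3.48–4.29 kg), n = 4 per dose, given single iv or oral dose of 0.3, 1.0, 3.0 or 10.0 mg/kg; monkeys dosed with 2-week washouts. Blood sampled to 48 h; plasma stored frozen. LC-MS/MS with deuterated internal standard. Noncompartmental analysis: AUClast by trapezoidal rule; AUC0–inf = AUClast + Ctz/terminal rate constant; mean ± S.D.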

[13] = Tmax in cynomolgus monkey at 1 mg/kg, po administered as single dose by LC-MS/MS method; type: ADME, organism-based, Macaca fascicularis; parameters: dose 1 mg/kg, route oral; conditions: in vivo; in short: as §3
[14] = AUC (0 to infinity) in F344 rat at 0.3 mg/kg, iv administered as single dose by LC-MS/MS method; type: ADME, organism-based; parameters: time infinity, dose 0.3 mg/kg, route intravenous; conditions: plasma; in short: as §4
[15] = AUClast in F344 rat at 10 mg/kg, iv administered as single dose by LC-MS/MS method; type: ADME, organism-based; parameters: time 0 - last, dose 10 mg/kg, route intravenous; conditions: plasma; in short: as §4
[16] = AUClast in F344 rat at 0.3 mg/kg, po administered as single dose by LC-MS/MS method; type: ADME, organism-based; parameters: time 0 - last, dose 0.3 mg/kg, route oral; conditions: plasma; in short: as §4
[17] = AUClast in F344 rat at 1 mg/kg, iv administered as single dose by LC-MS/MS method; type: ADME, organism-based; parameters: time 0 - last, dose 1 mg/kg, route intravenous; conditions: plasma; in short: as §4
[18] = AUC (0 to infinity) in F344 rat at 0.3 mg/kg, po administered as single dose by LC-MS/MS method; type: ADME, organism-based; parameters: time infinity, dose 0.3 mg/kg, route oral; conditions: plasma; in short: as §4
[19] = Half life in cynomolgus monkey at 3 mg/kg, po administered as single dose by LC-MS/MS method; type: ADME, organism-based, Macaca fascicularis; parameters: dose 3 mg/kg, route oral; conditions: in vivo; in short: as §3
[20] = Cmax in F344 rat at 10 mg/kg, po administered as single dose by LC-MS/MS method; type: ADME, organism-based; parameters: dose 10 mg/kg, route oral; conditions: in vivo
[21] = Oral bioavailability in F344 rat at 1 mg/kg administered as single dose by LC-MS/MS method; type: ADME, organism-based; conditions: in vivo; in short: as §3
[22] = AUClast in cynomolgus monkey at 1 mg/kg, po administered as single dose by LC-MS/MS method; type: ADME, organism-based, Macaca fascicularis; parameters: time 0 - last, dose 1 mg/kg, route oral; conditions: plasma; in short: as §4
[23] = Clearance in F344 rat at 0.3 mg/kg, iv administered as single dose by LC-MS/MS method; type: ADME, organism-based; parameters: dose 0.3 mg/kg, route intravenous; conditions: in vivo; in short: as §2

Drug excretion [1]: 13.34%
Drug excretion [2]: 77.59%
Drug metabolism [3]: metabolite_not_detected
Drug metabolism [4]: metabolite_detected
Drug excretion [5]: 83.8%
Drug uptake [6]: 49.9%
Drug excretion [7]: 86.96%
Drug excretion [8]: 0.76%
SMILES: C[C@H]1O[C@@H](O[C@H]2[C@H](O)[C@@H](O)[C@@H](O[14C@H]3[14C@H](O)[14CH2]N[14C@@H]3[14CH2]O)O[C@@H]2CO)[C@H](O)[C@@H](O)[C@@H]1O

Cmax [9]: 15.3 ng/mL
clearance [10]: 3.44 mL/min/kg
bioavailability [11]: 1.05%
AUC(0-t) [12]: 186 ng·h/mL
Tmax [13]: 1.75 h
AUC(0-inf) [14]: 1870 ng·h/mL
AUC(0-t) [15]: 53000 ng·h/mL
AUC(0-t) [16]: 42.1 ng·h/mL
AUC(0-t) [17]: 4920 ng·h/mL
AUC(0-inf) [18]: 45.6 ng·h/mL
half-life [19]: 127 min
Cmax [20]: 285 ng/mL
bioavailability [21]: 2.33%
AUC(0-t) [22]: 52 ng·h/mL
clearance [23]: 2.73 mL/min/kg
SMILES: C[C@H]1O[C@@H](O[C@H]2[C@H](O)[C@@H](O)[C@@H](O[C@H]3[C@H](O)CN[C@@H]3CO)O[C@@H]2CO)[C@H](O)[C@@H](O)[C@@H]1O
